Experimental data taken from ChEMBL document CHEMBL1148447, “Structure-activity study on a novel series of macrocyclic inhibitors of the hepatitis C virus NS3 protease leading to the discovery of BILN 2061” (J Med Chem, 2004).

How the values were obtained:
[1] = Maximum plasma concentration in rats after oral administration at 20 mg/kg; format: ADME, organism-based; design: dose 20 mg/kg, route oral; conditions: rat
Procedure, shortened: (§1)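 Rats dosed by oral gavage at 20 mg/kg in PEG400/water (70:30). Cmax and AUC0-∞ were taken from the plasma concentration–time profile.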

[2] = Inhibitory concentration against hepatitis C virus NS3 protease; design: species or system Hepacivirus hominis
[3] = Vss was determined; format: ADME, organism-based; conditions: rat, in vivo; read-out: Vss
Procedure, shortened: (§2)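 Rats received an intravenous bolus of 5 mg/kg in PEG400/water (70:30). Half-life, Vss and plasma clearance were taken from plasma levels. Bioavailability was derived by comparison with oral gavage dosing at 20 mg/kg in the same vehicle.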

[4] = Area under the plasma concentration-time curve in rats after oral administration at 20 mg/kg; format: ADME, organism-based; design: dose 20 mg/kg, route oral; conditions: rat; procedure, shortened: as §1
Rattus norvegicus [5] = assay: Bioavailability in rat (dose 5 mg/kg i.v.); format: functional, organism-based; procedure, shortened: as §2
Rattus norvegicus [6] = assay: Plasma clearance after intravenous administration at 5 mg/kg in rats; format: functional; procedure, shortened: as §2
[7] = Half-life period in rats after intravenous administration at 5 mg/kg; format: ADME, organism-based; design: dose 5 mg/kg, route intravenous; conditions: rat, in vivo; procedure, shortened: as §2
Hepatitis C virus = assay: Inhibition of hepatitis C virus in a cell based HCV replicon assay.; format: functional, organism-based, Hepacivirus hominis
[8] = Maximum plasma concentration in rats following oral administration at 20 mg/kg; format: ADME, organism-based; design: dose 20 mg/kg, route oral; conditions: rat; procedure, shortened: as §1
Rattus norvegicus [9] = assay: Bioavailability from rat plasma at a single oral dose of 25 mg/kg; format: ADME, organism-based; conditions: in vivo
[10] = Area under the plasma concentration-time curve in rats after oral administration at 25 mg/kg; format: ADME, organism-based; design: dose 25 mg/kg, route oral; conditions: rat, read-out: AUC 0-infinity
[11] = Half-life from rat plasma at a single oral dose of 25 mg/kg; format: ADME, organism-based; design: dose 25 mg/kg, route oral
[12] = Area under the plasma concentration-time curve in rats following oral administration at 20 mg/kg; format: ADME, organism-based; design: dose 20 mg/kg, route oral; conditions: rat; procedure, shortened: as §1

SMILES | IC50 [2] [nM] | EC50 (Hepatitis C virus) [nM] | further results
COc1ccc2c(O[C@@H]3C[C@H]4C(=O)N[C@]5(C(=O)O)C[C@H]5/C=C\CCCCC[C@H](NC(=O)OC5CCCC5)C(=O)N4C3)cc(-c3csc(NC(C)C)n3)nc2c1 [CILUPREVIR] | 3 |  | Cmax [1]: 2500 nM; Vd [3]: 1 L/kg; AUC [4]: 12.5 µM·h; bioavailability (Rattus norvegicus [5]): 42%; C1 (Rattus norvegicus [6]): 13 mL/min/kg; half-life [7]: 78 min
COc1ccc2c(O[C@@H]3C[C@H]4C(=O)N[C@]5(C(=O)O)C[C@H]5/C=C\CCCCC[C@H](NC(=O)OC(C)(C)C)C(=O)N4C3)cc(-c3csc(NC(C)=O)n3)nc2c1 | 4.8 | 4.5 | Cmax [8]: 300 nM; AUC [4]: 0.3 µM·h; bioavailability (Rattus norvegicus [5]): 8%; half-life [7]: 48 min
COc1ccc2c(O[C@@H]3C[C@H]4C(=O)N[C@]5(C(=O)O)C[C@H]5/C=C\CCCCC[C@H](NC(=O)OC(C)(C)C)C(=O)N4C3)cc(-c3nnc(C)o3)nc2c1 | 12 | 200 | 
CNc1nc(-c2cc(O[C@@H]3C[C@H]4C(=O)N[C@]5(C(=O)O)C[C@H]5/C=C\CCCCC[C@H](NC(=O)OC5CCCC5)C(=O)N4C3)c3ccc(OC)cc3n2)cs1 | 2.5 | 0.8 | 
COc1ccc2c(O[C@@H]3C[C@H]4C(=O)N[C@]5(C(=O)O)C[C@H]5/C=C\CCCCC[C@H](NC(=O)OC5CCC5)C(=O)N4C3)cc(-c3csc(NC(C)=O)n3)nc2c1 | 2.8 | 0.6 | 
COc1ccc2c(O[C@@H]3C[C@H]4C(=O)N[C@]5(C(=O)O)C[C@H]5/C=C\CCCCC[C@H](NC(=O)OC(C)(C)C)C(=O)N4C3)cc(-n3cccc3)nc2c1 | 5.1 | 9.5 | 
COc1ccc2c(O[C@@H]3C[C@H]4C(=O)N[C@]5(C(=O)O)C[C@H]5/C=C\CCCCC[C@H](NC(=O)OC5CCCC5)C(=O)N4C3)cc(-c3csc(NC(C)=O)n3)nc2c1 | 2.5 | 0.4 | 
COc1ccc2c(O[C@@H]3C[C@H]4C(=O)N[C@]5(C(=O)O)C[C@H]5/C=C\CCCCC[C@H](NC(=O)OC5CCCC5)C(=O)N4C3)cc(-n3cccc3)nc2c1 | 3.6 | 3.4 | 
C=C[C@@H]1C[C@]1(NC(=O)[C@@H]1C[C@@H](Oc2cc(-c3ccccc3)nc3ccccc23)CN1C(=O)[C@@H](NC(=O)[C@@H](NC(=O)[C@@H](CCC(=O)O)NC(=O)[C@H](CC(=O)O)NC(C)=O)c1ccccc1)C(C)(C)C)C(=O)O | 0.5 | 1900 | 
CNc1nc(-c2cc(O[C@@H]3C[C@H]4C(=O)N[C@]5(C(=O)O)C[C@H]5/C=C\CCCCC[C@H](NC(=O)OC(C)(C)C)C(=O)N4C3)c3ccc(OC)cc3n2)cs1 | 6.4 | 6 | 
COc1ccc2c(O[C@@H]3C[C@H]4C(=O)N[C@]5(C(=O)O)C[C@H]5/C=C\CCCCC[C@H](NC(=O)OC(C)(C)C)C(=O)N4C3)cc(-c3ccccc3)nc2c1 | 11 | 77 | F (Rattus norvegicus [9]): 2%; AUC [10]: 0.2 µM·h; half-life [11]: 24 min
COc1ccc2c(O[C@@H]3C[C@H]4C(=O)N[C@]5(C(=O)O)C[C@H]5/C=C\CCCCC[C@H](NC(=O)OC(C)(C)C)C(=O)N4C3)cc(-n3ccnc3)nc2c1 | 4.7 | 13 | 
CCNc1nc(-c2cc(O[C@@H]3C[C@H]4C(=O)N[C@]5(C(=O)O)C[C@H]5/C=C\CCCCC[C@H](NC(=O)OC5CCCC5)C(=O)N4C3)c3ccc(OC)cc3n2)cs1 | 2.9 | 1 | Cmax [8]: 1000 nM; AUC [12]: 7.2 µM·h
C=C[C@@H]1C[C@]1(NC(=O)C1CC(Oc2ccnc3ccccc23)CN1C(=O)[C@@H](NC(=O)[C@@H](NC(C)=O)c1ccccc1)C(C)C)C(=O)O (single isomer, unassigned) | 170 |  | 

More lines, in order of falling IC50 [2], values ahead:

IC50 [2] [nM] | EC50 (Hepatitis C virus) [nM] | SMILES | further results
24 | 1200 | COc1ccc2c(O[C@@H]3C[C@H]4C(=O)N[C@]5(C(=O)O)C[C@H]5/C=C\CCCCC[C@H](NC(=O)OC(C)(C)C)C(=O)N4C3)ccnc2c1 | 
22 | 20 | COc1ccc2c(O[C@@H]3C[C@H]4C(=O)N[C@]5(C(=O)O)C[C@H]5/C=C\CCCCC[C@H](NC(=O)OC(C)(C)C)C(=O)N4C3)cc(-n3cc(C)cn3)nc2c1 | 
14 | 39 | COc1ccc2c(O[C@@H]3C[C@H]4C(=O)N[C@]5(C(=O)O)C[C@H]5/C=C\CCCCC[C@H](NC(=O)OC(C)(C)C)C(=O)N4C3)cc(-n3cnc(C)c3)nc2c1 | 
13 |  | C=C[C@@H]1C[C@]1(NC(=O)C1CC(Oc2cc(-c3ccccc3)nc3ccccc23)CN1C(=O)[C@@H](NC(=O)[C@@H](NC(C)=O)c1ccccc1)C(C)C)C(=O)O (single isomer, unassigned) | 
5.5 | 3.9 | COc1ccc2c(O[C@@H]3C[C@H]4C(=O)N[C@]5(C(=O)O)C[C@H]5/C=C\CCCCC[C@H](NC(=O)OC(C)(C)C)C(=O)N4C3)cc(-n3cccn3)nc2c1 | 
5.5 | 3.2 | COc1ccc2c(O[C@@H]3C[C@H]4C(=O)N[C@]5(C(=O)O)C[C@H]5/C=C\CCCCC[C@H](NC(=O)OC(C)(C)C)C(=O)N4C3)cc(-c3csc(N)n3)nc2c1 | 
3.5 | 1.6 | COc1ccc2c(O[C@@H]3C[C@H]4C(=O)N[C@]5(C(=O)O)C[C@H]5/C=C\CCCCC[C@H](NC(=O)OC5CCCC5)C(=O)N4C3)cc(-c3csc(N)n3)nc2c1 | 
3 | 4 | COc1ccc2c(O[C@@H]3C[C@H]4C(=O)N[C@]5(C(=O)O)C[C@H]5/C=C\CCCCC[C@H](NC(=O)OC(C)(C)C)C(=O)N4C3)cc(-n3ccc(C)n3)nc2c1 | 
2.2 | 1.2 | COc1ccc2c(O[C@@H]3C[C@H]4C(=O)N[C@]5(C(=O)O)C[C@H]5/C=C\CCCCC[C@H](NC(=O)OC5CCCC5)C(=O)N4C3)cc(-n3ccc(C)n3)nc2c1 | 
2.2 | 1.1 | COc1ccc2c(O[C@@H]3C[C@H]4C(=O)N[C@]5(C(=O)O)C[C@H]5/C=C\CCCCC[C@H](NC(=O)OC5CCCC5)C(=O)N4C3)cc(-n3cccn3)nc2c1 | 
1.4 | 20 | COc1ccc2c(O[C@@H]3C[C@H]4C(=O)N[C@]5(C(=O)O)C[C@H]5/C=C\CCCCC[C@H](NC(=O)N[C@H](C)C(C)(C)C)C(=O)N4C3)cc(-c3csc(NC(C)=O)n3)nc2c1 | 
